Laboratory results: ChEMBL document CHEMBL1208712, “Synthesis and anti-HCV activity of 3',4'-oxetane nucleosides” (Bioorg Med Chem Lett, 2010)

Assays:
[1] = Inhibition of HCV NS5B polymerase after 30 mins; set-up: species or system Hepacivirus hominis
Hepatitis C virus = experiment: Antiviral activity against HCV 1a infected in human HB-1 cells assessed as inhibition of viral RNA replication after 24 hrs; assay type: functional, organism-based, Hepacivirus hominis; details: subtype 1a, HB1, 24 h
[2] = Cytotoxicity against human HuH7 cells by MTS assay; assay type: cell-based, Huh-7
Method in brief: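 Tested at concentrations up to 50.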

SMILES | IC50 [1] [µM] | EC90 (Hepatitis C virus) [µM] | CC50 [2] [µM] | EC90 (Hepatitis C virus; read-out: EC90) [µM] | Ki [1] [µM]
Nc1ccn([C@@H]2O[C@@]3(COP(=O)(O)OP(=O)(O)OP(=O)(O)O)CO[C@H]3[C@H]2F)c(=O)n1 | 31 | – | – | – | –
Nc1ccn([C@@H]2O[C@@]3(COP(=O)(O)OP(=O)(O)OP(=O)(O)O)CO[C@H]3[C@@H]2F)c(=O)n1 | 78.9 | – | – | – | –
Nc1ccn([C@@H]2O[C@@]3(COP(=O)(O)OP(=O)(O)OP(=O)(O)O)CO[C@H]3C2(F)F)c(=O)n1 | 32.8 | – | – | – | –
C[C@@]1(F)[C@@H]2OC[C@]2(CO)O[C@H]1n1ccc(N)nc1=O | – | > 50 | > 50 | – | –
Nc1ccn([C@@H]2O[C@@]3(CO)CO[C@H]3[C@H]2F)c(=O)n1 | – | > 50 | > 50 | – | –
Nc1ccn([C@@H]2O[C@@]3(CO)CO[C@H]3[C@@H]2F)c(=O)n1 | – | > 50 | > 50 | – | –
Nc1ccn([C@@H]2O[C@@]3(CO)CO[C@H]3C2(F)F)c(=O)n1 | – | > 50 | > 50 | – | –
CO[C@H]1[C@H](n2ccc(N)nc2=O)O[C@@]2(CO)CO[C@@H]12 | – | > 50 | > 50 | – | –
Nc1ncnc2c1ncn2[C@@H]1O[C@@]2(CO)CO[C@H]2[C@H]1F | – | > 50 | > 50 | – | –
C[C@@]1(F)[C@H](O)[C@@H](CO)O[C@H]1n1ccc(N)nc1=O | – | – | > 50 | 4.6 | –
Nc1ccn([C@@H]2O[C@H](CO)[C@@H](O)[C@H]2F)c(=O)n1 | – | 5.21 | > 50 | – | –
Nc1ccn([C@@H]2O[C@H](CO)[C@@H](O)[C@@H]2F)c(=O)n1 | – | > 50 | > 50 | – | –
Nc1ccn([C@@H]2O[C@H](CO)[C@@H](O)C2(F)F)c(=O)n1 [GEMCITABINE] | – | < 1 | < 0.1 | – | –
C[C@@]1(F)[C@H](O)[C@@H](COP(=O)(O)OP(=O)(O)OP(=O)(O)O)O[C@H]1n1ccc(N)nc1=O [PSI-6130-TP] | 5.37 | – | – | – | 0.059
